According to paper PMC12046972 (ChemMedChem, 2025):
pIC50: −log10 of the molar value.

Key:
solubility in water = type: physicochemical; conditions: in words
SHIP1 [1] = target: T1, SHIP1 (Homo sapiens, UniProt Q92835); experiment: malachite green assay for phosphatase activity, SHIP1; type: biochemical; conditions: described in words; for Inhibition of SHIP1: malachite green assay, compounds evaluated at 1 mM; for selectivity between SHIP1 and SHIP2: malachite green assay at 1 mM
T1 sequence (Q92835 1-1189): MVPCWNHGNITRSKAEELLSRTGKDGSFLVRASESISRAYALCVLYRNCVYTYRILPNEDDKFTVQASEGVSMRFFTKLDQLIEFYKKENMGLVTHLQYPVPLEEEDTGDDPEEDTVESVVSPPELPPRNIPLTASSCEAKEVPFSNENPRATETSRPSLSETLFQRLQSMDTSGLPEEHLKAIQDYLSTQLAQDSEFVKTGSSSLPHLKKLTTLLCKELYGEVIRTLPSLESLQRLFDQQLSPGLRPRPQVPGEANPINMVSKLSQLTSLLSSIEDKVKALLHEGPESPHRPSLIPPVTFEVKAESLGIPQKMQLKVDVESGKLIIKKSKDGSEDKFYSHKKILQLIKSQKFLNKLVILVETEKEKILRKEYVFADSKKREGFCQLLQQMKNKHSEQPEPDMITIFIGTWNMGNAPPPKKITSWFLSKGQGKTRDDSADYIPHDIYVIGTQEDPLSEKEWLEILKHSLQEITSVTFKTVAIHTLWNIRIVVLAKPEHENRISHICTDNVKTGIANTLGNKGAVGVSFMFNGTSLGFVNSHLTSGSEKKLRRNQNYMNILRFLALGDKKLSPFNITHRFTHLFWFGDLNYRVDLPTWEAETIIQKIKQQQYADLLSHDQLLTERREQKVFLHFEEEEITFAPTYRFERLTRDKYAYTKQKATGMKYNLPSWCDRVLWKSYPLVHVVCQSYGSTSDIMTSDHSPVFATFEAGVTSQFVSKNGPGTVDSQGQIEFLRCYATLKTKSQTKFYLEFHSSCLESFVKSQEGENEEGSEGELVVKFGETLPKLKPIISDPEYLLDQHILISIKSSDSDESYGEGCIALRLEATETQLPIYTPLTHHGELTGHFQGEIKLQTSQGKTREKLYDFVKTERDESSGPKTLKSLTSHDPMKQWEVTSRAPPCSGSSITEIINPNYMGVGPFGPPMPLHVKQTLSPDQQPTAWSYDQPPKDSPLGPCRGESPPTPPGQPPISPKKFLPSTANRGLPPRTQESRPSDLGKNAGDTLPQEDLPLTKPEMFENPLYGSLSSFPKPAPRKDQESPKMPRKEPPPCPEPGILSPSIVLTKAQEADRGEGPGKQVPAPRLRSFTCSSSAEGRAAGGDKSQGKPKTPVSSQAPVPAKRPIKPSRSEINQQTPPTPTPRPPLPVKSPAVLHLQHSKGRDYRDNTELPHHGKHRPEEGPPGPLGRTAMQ
Procedure, shortened: (§1)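 Phosphate released from C8-PI(3,4,5)P3 (short-chain substrate used to avoid micelles) measured by malachite green colorimetric readout. Reactions contained only SHIP enzyme, buffer and substrate, with no surfactant. Test compounds were tested at 1 mM from DMSO/buffer mixtures. Values are means of at least 3 measurements, with standard deviation.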

SHIP2 [2] = target: T2, SHIP2 (Homo sapiens, UniProt O15357); experiment: malachite green assay for phosphatase activity, SHIP2; type: biochemical; conditions: compounds evaluated at 1 mM, described in words
T2 sequence (O15357 1-1258): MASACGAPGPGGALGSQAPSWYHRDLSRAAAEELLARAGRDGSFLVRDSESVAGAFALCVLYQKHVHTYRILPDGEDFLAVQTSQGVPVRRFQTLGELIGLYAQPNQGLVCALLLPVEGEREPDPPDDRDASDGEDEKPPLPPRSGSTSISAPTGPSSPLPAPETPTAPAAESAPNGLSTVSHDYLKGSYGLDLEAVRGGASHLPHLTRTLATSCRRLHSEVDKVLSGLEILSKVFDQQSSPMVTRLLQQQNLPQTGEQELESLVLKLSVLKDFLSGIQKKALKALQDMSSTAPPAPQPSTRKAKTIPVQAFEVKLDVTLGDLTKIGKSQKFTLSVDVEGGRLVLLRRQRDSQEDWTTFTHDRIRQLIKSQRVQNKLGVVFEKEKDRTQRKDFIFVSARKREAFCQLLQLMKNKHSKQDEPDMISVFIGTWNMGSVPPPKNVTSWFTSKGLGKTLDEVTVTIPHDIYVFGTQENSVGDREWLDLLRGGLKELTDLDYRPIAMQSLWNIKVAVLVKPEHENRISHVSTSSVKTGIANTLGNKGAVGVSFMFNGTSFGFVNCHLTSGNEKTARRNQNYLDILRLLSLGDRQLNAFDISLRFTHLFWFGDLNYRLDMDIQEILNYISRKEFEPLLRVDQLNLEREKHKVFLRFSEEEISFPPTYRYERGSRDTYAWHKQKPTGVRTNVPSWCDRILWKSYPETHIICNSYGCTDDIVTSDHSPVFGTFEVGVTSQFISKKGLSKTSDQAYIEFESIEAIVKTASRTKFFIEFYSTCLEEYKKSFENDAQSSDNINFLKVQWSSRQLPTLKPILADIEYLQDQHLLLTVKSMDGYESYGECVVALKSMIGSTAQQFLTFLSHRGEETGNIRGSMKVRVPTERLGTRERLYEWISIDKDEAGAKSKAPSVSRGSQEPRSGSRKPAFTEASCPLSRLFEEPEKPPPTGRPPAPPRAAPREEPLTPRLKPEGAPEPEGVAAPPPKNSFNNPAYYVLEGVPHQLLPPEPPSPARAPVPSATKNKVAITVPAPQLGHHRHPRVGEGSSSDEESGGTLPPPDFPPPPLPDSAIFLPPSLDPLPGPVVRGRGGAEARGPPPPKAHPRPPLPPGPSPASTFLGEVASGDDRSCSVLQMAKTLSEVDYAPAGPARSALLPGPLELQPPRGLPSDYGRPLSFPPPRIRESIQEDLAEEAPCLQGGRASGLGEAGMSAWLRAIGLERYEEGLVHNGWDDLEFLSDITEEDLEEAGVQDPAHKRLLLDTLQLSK
Procedure, shortened: as §1

mice = conditions: treatment of mice; cited from earlier work
SHIP2 [3] = target: T2, SHIP2; conditions: ref 19a; cited from earlier work
microglial cell lines = conditions: a number of microglial cell lines; cited from earlier work
SHIP1 [4] = target: T1, SHIP1; experiment: fluorescence polarization; type: biochemical; conditions: general statement in the docking discussion
SHIP1 [5] = target: T1, SHIP1; conditions: read-out: IC50 for SHIP1; cited from earlier work
solubility in DMSO = conditions: in words

SMILES | solubility in water (solubility in water) | Inhibition of SHIP1 (SHIP1 [1]) | Inhibition of SHIP2 (SHIP2 [2]) | further results
CC(C)CCC[C@@H](C)[C@H]1CC[C@H]2[C@@H]3CC[C@H]4CC(N)C(N)C[C@]4(C)[C@H]3CC[C@]12C (stereo partly shown) [Compound 45] | insoluble in water |  |  | 
CC(C)CCC[C@@H](C)[C@H]1CC[C@H]2[C@@H]3CCC4C[C@H](N)CC[C@]4(C)[C@H]3CC[C@]12C.Cl (stereo partly drawn) [Compound 1, 3α-Aminocholestane Hydrochloride] |  | significant activity | significant activity | selectivity between SHIP1 and SHIP2 (SHIP1 [1]): more selectivity for SHIP1; in vivo bioactivity (mice): in vivo bioactivity comparable to genetic phenotypes observed in SHIP knockout mice; selective for SHIP1 over SHIP2 (SHIP2 [3]): at least 4 fold; microglial phagocytosis of dead neurons (microglial cell lines): much less effective; selectivity between the two SHIP paralogs (SHIP1 [4]): some selectivity for SHIP1; pIC50 (SHIP1 [5]): ~5.00; solubility in DMSO (solubility in DMSO): insoluble in DMSO; solubility in DMSO (solubility in DMSO; listed as 3AC): nearly insoluble in DMSO
CC(=O)NC1CCC2(C)C(CCC3C2CCC2(C)C(C(C)CCCC(C)C)CCC32)C1 (stereo not shown) [Compound 13] |  | inactive | inactive | 
CC(C)CCC[C@@H](C)[C@H]1CC[C@H]2[C@@H]3CC[C@H]4C[C@H](NS(C)(=O)=O)CC[C@]4(C)[C@H]3CC[C@]12C [Compound 12] |  | inactive | inactive | 
CC(C)CCCC(C)C1CCC2C3CCC4CC(O)C(N)CC4(C)C3CCC12C (stereo not shown) [Compound 37] | insoluble in water | significant inhibition of SHIP1 |  | 

Further lines, with some results ahead:

solubility in water (solubility in water) | Inhibition of SHIP1 (SHIP1 [1]) | Inhibition of SHIP2 (SHIP2 [2]) | SMILES | further results
 | significant activity | significant activity | CC(C)CCCC(C)C1CCC2C3CCC4CC(N)CCC4(C)C3CCC12C.Cl (stereo not shown) [Compound 11] | 
 | active | significantly less effect | CC(C)CCC[C@@H](C)[C@H]1CC[C@H]2[C@@H]3CC[C@H]4C[C@H](N(C)C)CC[C@]4(C)[C@H]3CC[C@]12C [Compound 15] | selectivity between SHIP1 and SHIP2 (SHIP1 [1]): selective inhibition of SHIP1
insoluble in water | least effective inhibitors | least effective inhibitors | CC(C)CCC[C@@H](C)[C@H]1CC[C@H]2[C@@H]3CC[C@H]4C[C@@H](N)[C@H](N)C[C@]4(C)[C@H]3CC[C@]12C [Compound 47] | 
